This excerpt belongs to a sample that is enriched for hits.
Myeloid diff 2: myeloid differentiation induction | 1% of 360,000 active | ER-HoxA9 myeloid progenitors, lysozyme-GFP differentiation, flow cytometry | calls only at 10 µM;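 active = normalized GFP-positive differentiation at or above the plate's own cutoff, the solvent-only control mean plus 3 SD; inconclusive = no clear call, values can overlap the other calls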;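 note: cells exposed to compound for four days before flow analysis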
Xi reactivation: reactivates the inactive X chromosome in mouse fibroblasts; XiGFP mouse fibroblasts, % GFP-positive cells imaging, 3 d; cells co-treated with 5-aza-dC sensitizer; scaled so ellipticine positive control = 100%; activation, % at 7.58 µM; 0.055% of 360,000 active;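 active = mean normalized replicate activation at least 10% and every replicate at or above 10%; inconclusive = only one of the two criteria met; inactive = mean below 10% and not all replicates reach 10%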;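 note: 0% = median of on-plate neutral control wells and 100% = ellipticine 6 µM median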
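System: XiGFP fibroblasts, SV40-immortalized. Medium: DMEM plus 5-aza-dC sensitizer. Doses: single point. Timing: 3 d treatment, 15 min room-temperature fixation. Control set: ellipticine 6 µM.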
ABCB6 inh MLPCN: blocks the human ABCB6 transporter | fluorescence ratio to DMSO, % at 10 µM | AID 602162 | 0.19% of 360,000 active | K562-ABCB6 porphyrin accumulation, flow cytometry, 1 h; hits give low values;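 active = fluorescence ratio to DMSO below 75%, the collection mean minus 3 SD; inconclusive = too few cells collected in the well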;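 note: signal is porphyrin accumulated inside mitochondria; 100% equals median channel fluorescence of DMSO control wells; lower ratio means ABCB6 inhibition with less porphyrin fluorescence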
Target sequence (Q9NP58 whole entry, looked up): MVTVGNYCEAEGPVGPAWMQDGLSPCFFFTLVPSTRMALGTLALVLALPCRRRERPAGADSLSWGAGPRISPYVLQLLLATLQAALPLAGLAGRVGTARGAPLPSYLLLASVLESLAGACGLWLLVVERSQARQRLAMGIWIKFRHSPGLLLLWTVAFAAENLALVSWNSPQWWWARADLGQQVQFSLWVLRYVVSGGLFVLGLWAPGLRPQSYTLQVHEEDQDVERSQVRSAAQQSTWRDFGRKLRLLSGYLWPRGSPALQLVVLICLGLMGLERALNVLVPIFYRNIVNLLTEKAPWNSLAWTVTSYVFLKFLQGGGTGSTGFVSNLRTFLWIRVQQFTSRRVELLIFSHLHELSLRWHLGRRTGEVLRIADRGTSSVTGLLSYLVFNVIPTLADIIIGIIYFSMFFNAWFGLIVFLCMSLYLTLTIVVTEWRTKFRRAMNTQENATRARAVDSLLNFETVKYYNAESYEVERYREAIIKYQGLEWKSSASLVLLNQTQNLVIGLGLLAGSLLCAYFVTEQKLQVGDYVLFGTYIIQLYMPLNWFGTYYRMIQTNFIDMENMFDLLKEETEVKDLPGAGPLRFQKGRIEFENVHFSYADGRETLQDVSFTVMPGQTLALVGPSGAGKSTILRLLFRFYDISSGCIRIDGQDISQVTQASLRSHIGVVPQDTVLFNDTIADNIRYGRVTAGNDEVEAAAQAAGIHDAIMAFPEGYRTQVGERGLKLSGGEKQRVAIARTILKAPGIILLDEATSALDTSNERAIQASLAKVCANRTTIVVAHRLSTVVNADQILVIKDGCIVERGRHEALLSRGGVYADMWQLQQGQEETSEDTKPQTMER
Myeloid diff: compounds promoting myeloid differentiation. shares compounds with Myeloid diff 2. ER-HoxA9 myeloid progenitors, GFP/Mac1 double-positive flow. calls only. 2% of 2,300 active. AID 651706;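 active = share of green or green-and-red cells above 9 and 9% in run 1 or 4 and 3% in run 2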
GFP autofluor: counter-screen for myeloid differentiation promoters: compound fluorescence; fluorescence response, % (concentration not given with the values); shares compounds with Myeloid diff 2; ER-HoxA9 myeloid progenitors, no estrogen, GFP autofluorescence flow cytometry; vehicle wells 0%, positive control 100%; 7.4% of 2,300 active;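 active = over 5% cells positive for green fluorescent reporter, or over 2% positive for both it and APC stain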;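 note: range taken on the double positive population between DMSO and positive control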
Starred values were filed as active, the others as inactive; i = inactive; ? = inconclusive; / = not tested or not shown; + = active, no number.

SMILES	Myeloid diff 2	Xi reactivation	ABCB6 inh MLPCN	Myeloid diff	GFP autofluor
COc1ccc(-c2nnn(Cc3ccccc3)n2)cc1OC	i	0.0	95.0	/	/
c1cncc(-c2csc(-c3cccnc3)n2)c1	i	0.0	105.0	/	/
Cc1ccnc(NC(=O)c2ccc([N+](=O)[O-])o2)c1	+	/	96.0	i	0.6
O=C(C1CCCC1)N1CC(=O)N2[C@@H](CO)[C@H](c3ccc(C#CCc4ccccc4)cc3)[C@@H]2C1	/	0.0	/	/	/
CC(Sc1nn(-c2ccccc2)c(=S)s1)C(=O)NCC1CCCO1 (stereo not given)	i	0.1	100.0	i	0.5
COc1ccc(NC(=S)N2CCN(C(c3ccccc3)c3ccccc3)CC2)c(OC)c1	i	0.0	99.0	/	/
COc1ccc(S(=O)(=O)N(C)C[C@H]2Oc3cc(C#CC4CCCCC4)ccc3S(=O)(=O)N([C@H](C)CO)C[C@@H]2C)cc1	/	-0.6	/	/	/
Cn1ccc2c(N3CCCCCCC3)cc3c(c21)C1CCC3O1 (stereo not given)	+	0.1	102.0	i	0.0
C[C@H]1CN([C@@H](C)CO)C(=O)CCCn2nncc2CO[C@@H]1CN(C)C(=O)c1cc(-c2ccccc2)on1	/	0.2	/	/	/
Cc1ccc2c(c1)-c1c(cnn1CC(=O)O)CO2	i	/	101.0	/	/
Cc1ccc(CNC(=O)[C@H](C)NC(=O)C2CCN(C(=O)[C@@H]3CCCN3C(=O)OC(C)(C)C)CC2)cc1	+	/	100.0	i	0.7
Cn1cnc(S(=O)(=O)N2CC[C@@H]3[C@@H](CO)Nc4ccc(C#Cc5ccccc5F)cc4[C@@H]32)c1	/	0.1	/	/	/
CCCCCCN1C[C@H](O)[C@@H](n2cc(C3CC3)nn2)C[C@@H]1c1ccc(C)cc1	i	-0.1	101.0	/	/
CC1CCN(c2ccc3c(c2)S(=O)(=O)c2cccc(C(=O)NC4CCCCC4)c2C3=O)CC1	+	0.0	94.0	i	2.4
COc1ccc(OC)c(C2=NOC(C(=O)Nc3ccccc3SC)C2)c1 (stereo not given)	i	/	107.0	/	/
COc1cc(-c2nc(-c3ccc(NC(=O)c4ccc5c(c4)OCO5)cc3)no2)cc(OC)c1OC	i	/	89.0	/	/
COc1ccccc1Cc1c(-c2ccc(Cl)cc2)nc2c(Cl)cc(C(F)(F)F)cn12	i	0.0	94.0	/	/
CSc1nsc2nc(=O)c(/C=C3\C(C)=Nc4ccc(C)cc43)c(N)n12	i	-0.1	121.0	/	/
COCC(=O)N1CC2(C1)[C@@H](c1ccc(-c3ccc(F)cc3)cc1)[C@H](CO)N2C(=O)C1CC1	/	0.3	/	/	/
COc1cccc(NC(=O)CCN2C(=O)c3ccccc3S2(=O)=O)c1	i	/	97.0	/	/
Cc1cccc(C)c1NC(=O)CNC(=O)C1CCCN(C(=O)c2ccc(Cl)cc2)C1 (stereo not given)	i	0.3	100.0	/	/
Cc1ccccc1S(=O)(=O)NCC[C@H]1CC[C@@H](NC(=O)C2CCC2)[C@H](CO)O1	/	-0.7	/	/	/
COc1cc(OC)c(-c2c3cc(O)c(=O)cc-3oc3cc(O)c(O)cc23)cc1OC	+	0.0	123.0	i	99.2*
CC1=NN(c2ccccc2)C(c2ccco2)C1 (stereo not given)	i	0.2	92.0	/	/
C[C@@H]1CN([C@H](C)CO)C(=O)c2cc(C#CC3CCCCC3)cnc2O[C@@H]1CN(C)Cc1cccnc1	/	0.7	/	/	/
SMILES	Myeloid diff 2	Xi reactivation	ABCB6 inh MLPCN	Myeloid diff	GFP autofluor
O=C(Nc1ccccc1F)c1ccc([N+](=O)[O-])s1	+	0.0	109.0	i	0.4
O=C(C[C@@H]1C=C[C@@H](NC(=O)C2CC2)[C@@H](CO)O1)NC1CCC1	/	-1.2	/	/	/
Cc1ccc(S(=O)(=O)Nc2ccc3c(c2)C(=O)N([C@@H](C)CO)C[C@@H](C)[C@@H](CN(C)Cc2ccccc2)OCCCC[C@@H](C)O3)cc1	/	-0.1	/	/	/
C[C@H](CO)N1C[C@H](C)[C@H](CN(C)C(=O)C2CCCCC2)Oc2ncc(-c3cccnc3)cc2C1=O	/	0.2	/	/	/
COc1cccc(-c2cc(NC=O)c3ncc(-c4ccc(OC)c(OC)c4)n3c2)c1	/	-0.1	105.0	/	/
COc1ccccc1CN1C[C@@H]2N[C@H](C1)C2c1ccc(/C=C/c2ccccc2)cc1 (stereo not given in full)	/	0.3	/	/	/
O=C(COc1ccccc1)Nc1nc(-c2cccs2)cs1	i	/	95.0	/	/
CCOC(=O)N1CCN(C2CC(=O)N(c3ccc(Cl)c(Cl)c3)C2=O)CC1 (stereo not given)	i	/	93.0	/	/
O=C(C[C@H]1C[C@@H]2c3cc(NC(=O)Nc4ccccc4F)ccc3O[C@@H]2[C@H](CO)O1)NCc1ccc(Oc2ccccc2)cc1	/	0.4	/	/	/
COc1cc(-c2cnc3c(NC=O)cc(-c4ccc(S(C)(=O)=O)cc4)cn23)cc(OC)c1OC	+	-0.1	100.0	i	0.0
Cc1sc2nc(SCc3ccc(C(=O)O)cc3)n(Cc3ccco3)c(=O)c2c1C	i	0.0	91.0	/	/
C[C@@H]1CCCCO[C@H](CN(C)C(=O)C2CCCCC2)[C@@H](C)CN([C@H](C)CO)C(=O)c2cc(N(C)C)ccc2O1	i	-0.1	103.0	i	0.0
O=C(C[C@@H]1C=C[C@@H](NC(=O)c2ccccc2)[C@@H](CO)O1)Nc1ccc(-c2ccccc2)cc1	/	-0.6	/	/	/
CCCNC(=O)C[C@@H]1CC[C@H]2[C@H](COc3ccc(NC(=O)c4cccc(F)c4)cc3C(=O)N2C)O1	/	0.3	/	/	/
C[C@H](CO)N1C[C@H](C)[C@@H](CN(C)Cc2ccc(C(=O)O)cc2)Oc2ccc(NC(=O)C3CC3)cc2C1=O	/	0.2	/	/	/
Cc1cc(N2CCOCC2)n2nc(-c3cccc(F)c3)cc2n1	i	/	105.0	/	/
Cc1cc(Cl)c(C)c(S(=O)(=O)N2CCN(C(=O)C3CCCO3)CC2)c1Cl (stereo not given)	+	0.2	99.0	i	0.4
C[C@H](CO)N1C[C@H](C)[C@@H](CN(C)CC2CCOCC2)Oc2ncc(C#Cc3ccccc3)cc2C1=O	/	-0.2	/	/	/
CN1C(=O)c2cc(NC(=O)c3cccc(F)c3)ccc2OC[C@@H]2O[C@@H](CC(=O)Nc3ccccc3)CC[C@H]21	/	0.2	/	/	/
O=c1c2c(nc3nc(CCc4ccccc4)[nH]n13)CCC2	+	/	97.0	i	0.0
O=C(Nn1cnnc1)c1cc2c(s1)CCCC2	i	/	106.0	/	/
COc1ccc2c3c(n(C)c2c1)[C@@H](CO)N(C(C)=O)CC31CN(Cc2cccnc2)C1	/	0.3	/	/	/
CC(C)C(=O)Nc1cccc(NC(=O)CCN2C(=O)c3ccccc3S2(=O)=O)c1	i	/	80.0	i	0.3
CC(C)(C(=O)N1CCC1(C)C(=O)NS(=O)(=O)c1cccc(F)c1)c1ccccc1 (stereo not given)	i	0.0	98.0	/	/
CCCC#Cc1ccc([C@H]2[C@H](C#N)N(S(C)(=O)=O)[C@H]2CO)cc1	/	0.2	/	/	/
COc1ccc(-c2cn(CC[C@H]3CC[C@@H](NC(=O)Nc4ccc(F)cc4)[C@H](CO)O3)nn2)cc1	/	-0.5	/	/	/
O=C(C[C@@H]1CC[C@@H](NC(=O)c2ccncc2)[C@@H](CO)O1)Nc1ccccc1	/	0.0	/	/	/
CC(C)(C)OC(=O)NCCc1nnc(SCc2ccccc2Cl)o1	i	/	97.0	i	0.2

Screening results: PubChem, several laboratories
